Consider twelve compounds from ChEMBL document CHEMBL2424631, “The carbonate analogues of 5'-halogenated resiniferatoxin as TRPV1 ligands” (Eur J Med Chem, 2013).

Assay type in all cases: cell-based
For assay [1], the target named is T1, Transient receptor potential cation channel subfamily V member 1 (Rattus norvegicus, UniProt O35433). The assay is described as follows: Antagonist activity at rat TRPV1 expressed in CHO cells assessed as inhibition of capsaicin-stimulated Ca2+ uptake. The method, boiled down:
(§1)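 Functional 45Ca2+ uptake assay in CHO cells heterologously expressing rat or human TRPV1. Agonism is reported as EC50, and as % of the capsaicin response. Antagonism is reported as Ki(ant) against capsaicin-stimulated 45Ca2+ uptake, and as % antagonism of that response. Ki and EC50 are mean ± SEM of three or more independent experiments.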

Assay [2] deals with T2, Transient receptor potential cation channel subfamily V member 1 (Homo sapiens, UniProt Q8NER1). The assay is described as follows: Displacement of [3H]RTX from human TRPV1 expressed in CHO cells. The method, boiled down:
(§2)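 Competitive binding against [3H]RTX on rat or human TRPV1 heterologously expressed in CHO cells. Affinity is reported as Ki, as mean ± SEM of three or more independent experiments.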
(In general: Displacement assays read how much labelled ligand stays bound in the presence of the test substance.)

For assay [3], the target named is T2, Transient receptor potential cation channel subfamily V member 1. The assay is described as follows: Antagonist activity at human TRPV1 expressed in CHO cells assessed as inhibition of capsaicin-stimulated Ca2+ uptake. The method, boiled down: as §1
Assay [4] concerns the target T1, Transient receptor potential cation channel subfamily V member 1. In words: Displacement of [3H]RTX from rat TRPV1 expressed in CHO cells. The method, boiled down: as §2
In assay [5] the target is Transient receptor potential cation channel subfamily V member 1 (Rattus norvegicus) (UniProt O35433). In words: Ratio of I-RTX Ki to compound Ki for rat TRPV1 expressed in CHO cells.
The target is the same in assay [6]. In words: Agonist activity at rat TRPV1 expressed in CHO cells assessed as stimulation of Ca2+ uptake relative to capsaicin. The method, boiled down:
as §1

The target in assay [7] is T2, Transient receptor potential cation channel subfamily V member 1. The assay is described as follows: Agonist activity at human TRPV1 expressed in CHO cells assessed as stimulation of Ca2+ uptake. In short, it runs like this:
as §1

Assay [8] addresses T1, Transient receptor potential cation channel subfamily V member 1. The assay is described as follows: Agonist activity at rat TRPV1 expressed in CHO cells assessed as stimulation of Ca2+ uptake. In short, it runs like this:
as §1

Assay [9] concerns the target Transient receptor potential cation channel subfamily V member 1 (Rattus norvegicus) (UniProt O35433). In words: Partial antagonist activity at rat TRPV1 expressed in CHO cells assessed as inhibition of capsaicin-stimulated Ca2+ uptake measured as residual agonism. As to conditions: concentration not given here. In short, it runs like this: as §1

Chain of Transient receptor potential cation channel subfamily V member 1 (Rattus norvegicus) (O35433 whole entry): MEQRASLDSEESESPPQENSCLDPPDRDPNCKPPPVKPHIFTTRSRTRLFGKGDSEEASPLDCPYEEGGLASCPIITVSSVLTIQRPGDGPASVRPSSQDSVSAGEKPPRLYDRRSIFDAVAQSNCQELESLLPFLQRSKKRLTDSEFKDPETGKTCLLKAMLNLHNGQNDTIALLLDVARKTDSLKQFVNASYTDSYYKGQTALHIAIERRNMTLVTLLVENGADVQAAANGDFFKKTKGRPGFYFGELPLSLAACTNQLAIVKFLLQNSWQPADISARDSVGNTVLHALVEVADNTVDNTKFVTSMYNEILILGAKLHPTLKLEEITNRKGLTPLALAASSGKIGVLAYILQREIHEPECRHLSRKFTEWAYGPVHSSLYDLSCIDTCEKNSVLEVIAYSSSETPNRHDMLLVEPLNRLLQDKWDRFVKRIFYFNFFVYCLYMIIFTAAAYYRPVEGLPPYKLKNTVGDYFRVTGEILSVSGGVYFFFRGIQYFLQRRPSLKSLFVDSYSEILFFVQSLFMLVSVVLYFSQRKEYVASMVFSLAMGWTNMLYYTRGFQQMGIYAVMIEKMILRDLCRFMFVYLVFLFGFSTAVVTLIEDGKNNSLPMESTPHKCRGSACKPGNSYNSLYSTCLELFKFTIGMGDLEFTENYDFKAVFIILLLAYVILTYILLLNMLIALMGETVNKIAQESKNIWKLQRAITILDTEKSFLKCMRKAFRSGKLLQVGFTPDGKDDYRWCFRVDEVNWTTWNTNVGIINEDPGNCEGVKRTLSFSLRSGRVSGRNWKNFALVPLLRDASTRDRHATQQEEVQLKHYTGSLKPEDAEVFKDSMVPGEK
T1 sequence (O35433 whole entry): as above
T2 sequence (Q8NER1 whole entry): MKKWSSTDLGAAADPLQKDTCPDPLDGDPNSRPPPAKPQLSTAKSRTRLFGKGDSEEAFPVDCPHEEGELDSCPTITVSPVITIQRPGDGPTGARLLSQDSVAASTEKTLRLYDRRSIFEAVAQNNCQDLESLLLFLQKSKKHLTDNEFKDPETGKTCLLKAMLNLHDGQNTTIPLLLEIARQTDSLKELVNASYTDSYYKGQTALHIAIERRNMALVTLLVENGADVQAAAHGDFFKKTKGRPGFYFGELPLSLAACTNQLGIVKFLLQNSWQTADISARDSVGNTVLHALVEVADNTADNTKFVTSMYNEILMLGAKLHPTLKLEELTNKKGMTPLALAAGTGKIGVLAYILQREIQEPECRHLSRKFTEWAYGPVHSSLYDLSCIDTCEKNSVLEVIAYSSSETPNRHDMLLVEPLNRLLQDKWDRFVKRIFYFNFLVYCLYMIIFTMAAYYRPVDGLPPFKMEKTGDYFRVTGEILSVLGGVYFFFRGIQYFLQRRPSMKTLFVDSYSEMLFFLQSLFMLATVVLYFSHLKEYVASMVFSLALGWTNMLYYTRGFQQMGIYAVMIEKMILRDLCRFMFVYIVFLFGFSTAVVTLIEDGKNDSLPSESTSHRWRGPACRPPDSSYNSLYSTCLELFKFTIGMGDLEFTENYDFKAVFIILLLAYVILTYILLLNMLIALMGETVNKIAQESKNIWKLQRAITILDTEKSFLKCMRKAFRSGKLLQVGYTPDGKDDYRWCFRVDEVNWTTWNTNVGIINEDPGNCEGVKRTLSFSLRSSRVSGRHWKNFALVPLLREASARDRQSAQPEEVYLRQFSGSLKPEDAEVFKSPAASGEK

As to `C=C(C)[C@]12C[C@@H](C)[C@@]34O[C@](Cc5ccccc5)(O[C@@H]1[C@@H]3C=C(COC(=O)Oc1cc(Br)c(N)c(OC)c1)C[C@]1(O)C(=O)C(C)=C[C@@H]41)O2`, the Ki in assay [1] amounted to 2.46 nM; in assay [2] it was 212 nM; in assay [3] it was 666 nM; in assay [4], 1.83 nM. Moreover, in [5], the Ratio Ki came to 5.
With `C=C(C)[C@]12C[C@@H](C)[C@@]34O[C@](Cc5ccccc5)(O[C@@H]1[C@@H]3C=C(COC(=O)Oc1cc(F)c(N)c(OC)c1)C[C@]1(O)C(=O)C(C)=C[C@@H]41)O2`, the Activity in [6] was 83%. Also, the Ki in [2] was 830 nM; in [4] it was 2.21 nM. Moreover, the EC50 was found to be 17.9 nM in assay [7] and 3.17 nM in assay [8].
On to `C=C(C)[C@]12C[C@@H](C)[C@@]34O[C@](Cc5ccccc5)(O[C@@H]1[C@@H]3C=C(COC(=O)Oc1cc(Br)c(O)c(OC)c1)C[C@]1(O)C(=O)C(C)=C[C@@H]41)O2`, for which the Ki turned out to be 5.2 nM in assay [1], 33.3 nM in [2], 512 nM in assay [3] and 1.64 nM in assay [4]. For the same compound, in assay [9], the inhibition came out at 13%. In [5], the Ratio Ki amounted to 2.
On to `C=C(C)[C@]12C[C@@H](C)[C@@]34O[C@](Cc5ccccc5)(O[C@@H]1[C@@H]3C=C(COC(=O)Oc1ccc(N)c(OC)c1)C[C@]1(O)C(=O)C(C)=C[C@@H]41)O2`, for which the Ki in assay [2] worked out at 140 nM; in [4], 0.58 nM. The EC50 came to 6.28 nM in assay [7] and 1.84 nM in assay [8].
Regarding `C=C(C)[C@]12C[C@@H](C)[C@@]34O[C@](Cc5ccccc5)(O[C@@H]1[C@@H]3C=C(COC(=O)Oc1cc(Cl)c(N)c(OC)c1)C[C@]1(O)C(=O)C(C)=C[C@@H]41)O2`, the inhibition constant Ki in assay [1] was 4.06 nM; in assay [2], 330 nM; in assay [3], 1400 nM; in assay [4], 2.5 nM. Also, the Ratio Ki in [5] was 5.
Consider `C=C(C)[C@]12C[C@@H](C)[C@@]34O[C@](Cc5ccccc5)(O[C@@H]1[C@@H]3C=C(COC(=O)Oc1cc(I)c(N)c(OC)c1)C[C@]1(O)C(=O)C(C)=C[C@@H]41)O2`, for which the inhibition constant Ki worked out at 2.68 nM in assay [1], 990 nM in [2], 1800 nM in [3] and 3.01 nM in [4].
As for `C=C(C)[C@]12C[C@@H](C)[C@@]34O[C@](Cc5ccccc5)(O[C@@H]1[C@@H]3C=C(COC(=O)Oc1cc(F)c(O)c(OC)c1)C[C@]1(O)C(=O)C(C)=C[C@@H]41)O2`, the Ki stood at 138 nM in assay [2] and 1.17 nM in assay [4]. The EC50 in assay [7] was determined as 16.3 nM; in assay [8], 4.97 nM.
As to `C=C(C)[C@]12C[C@@H](C)[C@@]34O[C@](Cc5ccccc5)(O[C@@H]1[C@@H]3C=C(COC(=O)Cc1cc(I)c(O)c(OC)c1)C[C@]1(O)C(=O)C(C)=C[C@@H]41)O2` [IODORESINIFERATOXIN], the figures for the Ki in [2] and in [3] were 11.8 nM and 5.87 nM, respectively.
The compound `C=C(C)[C@]12C[C@@H](C)[C@@]34O[C@](Cc5ccccc5)(O[C@@H]1[C@@H]3C=C(COC(=O)Cc1ccc(O)c(OC)c1)C[C@]1(O)C(=O)C(C)=C[C@@H]41)O2` [RESINIFERATOXIN] displayed a Ki in assay [2] of 1.23 nM. In addition, in assay [7], the EC50 amounted to 0.92 nM.
For `C=C(C)[C@]12C[C@@H](C)[C@@]34O[C@](Cc5ccccc5)(O[C@@H]1[C@@H]3C=C(COC(=O)Oc1cc(I)c(O)c(OC)c1)C[C@]1(O)C(=O)C(C)=C[C@@H]41)O2`, the Ki in assay [1] came to 2.23 nM; in assay [2] it was 49 nM; in assay [3], 189 nM; in assay [4], 1.66 nM. The Ratio Ki in assay [5] is 5.
Regarding `C=C(C)[C@]12C[C@@H](C)[C@@]34O[C@](Cc5ccccc5)(O[C@@H]1[C@@H]3C=C(COC(=O)Oc1ccc(NS(C)(=O)=O)c(OC)c1)C[C@]1(O)C(=O)C(C)=C[C@@H]41)O2`, the Activity in assay [6] amounted to 89%. The inhibition constant (Ki) in assay [2] came to 82 nM; in [4], 1.28 nM. In addition, the half-maximal effective concentration (EC50) in assay [7] was 16.5 nM; in assay [8] it was 4.62 nM.
Consider `C=C(C)[C@]12C[C@@H](C)[C@@]34O[C@](Cc5ccccc5)(O[C@@H]1[C@@H]3C=C(COC(=O)Oc1cc(Cl)c(O)c(OC)c1)C[C@]1(O)C(=O)C(C)=C[C@@H]41)O2`, for which the Ki in assay [1] came to 21.3 nM; in [2], 50 nM; in assay [3], 451 nM; in [4], 1.64 nM. For the same compound, the Activity in assay [6] is 13%. Also, the EC50 in assay [7] was 183 nM.

Usually Ki stands for the dissociation constant of the complex between target and ligand, obtained from inhibition or displacement. Broadly, the EC50 is the concentration giving half of the maximal effect. The inhibition is the change of the read-out against control, counted positive when it falls.
